# Read-outs that look alike come from different tables or passages of the source.
# Legend:
# [1] = format: in vitro ADME; details: mouse, serum, pH 7.4
# [2] = In vitro stability of 99mTc-cyclized analogues in PBS; format: physicochemical; details: pH 7.4, 37 °C
# Summary of the method: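 Test peptides were labelled with 99mTc by exchange from 99mTc-glucoheptonate (pH 7.9–8.1, 60 °C, 30 min), purified by radio-RP-HPLC, mixed with gentisic acid and evaporated. They were diluted in PBS or 1 mM cysteine, adjusted to pH 7.4 and incubated at 37 °C. Aliquots at 1, 2, 4 and 24 h were analysed by RP-HPLC for % intact. Replicate measurements used radio-TLC on C18 (10% ammonium acetate; 1:1 TFA-water/acetonitrile).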
# [3] = parameters: species or system CF-1 mice; details: mouse
# [4] = Stability of 99mTc-cyclized analogues to cysteine challenge; format: physicochemical; details: pH 7.4, 37 °C
# [5] = mouse, cited from earlier work
substance,measurement,setting,value
^99mTc-Ac-Tyr^3-octreotate [99mTc-1],percent intact 99mTc-analogue post purification,[1]; 1 h,91.4 ± 1.8%
same,percent intact 99mTc-analogue post purification,[1]; 2 h,81.7 ± 4.1%
same,percent intact 99mTc-analogue post purification,[1]; 4 h,81.4 ± 4.7%
same,percent intact 99mTc-analogue post purification,[1]; 24 h,51.2 ± 4.4%
same,percent intact 99mTc-analogue post purification,[2]; 1 h,90.2 ± 2.4%
same,percent intact 99mTc-analogue post purification,[2]; 2 h,83.4 ± 5.2%
same,percent intact 99mTc-analogue post purification,[2]; 4 h,76.3 ± 3.4%
same,percent intact 99mTc-analogue post purification,[2]; 24 h,52.0 ± 5.6%
same,"In vivo biodistribution, Adrenals","[3]; 150 ug, 1 h",2.18 ± 0.69 %ID/g
same,"In vivo biodistribution, Blood","[3]; 150 ug, 1 h",4.31 ± 0.44 %ID/g
same,"In vivo biodistribution, Kidney","[3]; 150 ug, 1 h",8.00 ± 1.74 %ID/g
same,"In vivo biodistribution, Lg. Int","[3]; 150 ug, 1 h",1.70 ± 0.18 %ID/g
same,"In vivo biodistribution, Liver","[3]; 150 ug, 1 h",6.47 ± 1.64 %ID/g
same,"In vivo biodistribution, Muscle","[3]; 150 ug, 1 h",0.68 ± 0.06 %ID/g
same,"In vivo biodistribution, Pancreas","[3]; 150 ug, 1 h",2.08 ± 0.31 %ID/g
same,"In vivo biodistribution, Sm. lnt","[3]; 150 ug, 1 h",10.91 ± 2.12 %ID/g
same,"In vivo biodistribution, Spleen","[3]; 150 ug, 1 h",1.74 ± 0.24 %ID/g
same,"In vivo biodistribution, Stomach","[3]; 150 ug, 1 h",14.18 ± 4.97 %ID/g
same,"In vivo biodistribution, Adrenals",[3]; 1 h,1.53 ± 0.30 %ID/g
same,"In vivo biodistribution, Blood",[3]; 1 h,3.81 ± 0.10 %ID/g
same,"In vivo biodistribution, Kidney",[3]; 1 h,12.05 ± 2.14 %ID/g
same,"In vivo biodistribution, Lg. Int",[3]; 1 h,2.55 ± 0.21 %ID/g
same,"In vivo biodistribution, Liver",[3]; 1 h,4.17 ± 0.34 %ID/g
same,"In vivo biodistribution, Muscle",[3]; 1 h,0.53 ± 0.06 %ID/g
same,"In vivo biodistribution, Pancreas",[3]; 1 h,1.49 ± 0.06 %ID/g
same,"In vivo biodistribution, Sm. lnt",[3]; 1 h,15.48 ± 3.35 %ID/g
same,"In vivo biodistribution, Spleen",[3]; 1 h,1.30 ± 0.17 %ID/g
same,"In vivo biodistribution, Stomach",[3]; 1 h,11.69 ± 10.10 %ID/g
same,"In vivo biodistribution, Adrenals",[3]; 4 h,0.86 ± 0.43 %ID/g
same,"In vivo biodistribution, Blood",[3]; 4 h,1.50 ± 0.29 %ID/g
same,"In vivo biodistribution, Kidney",[3]; 4 h,6.54 ± 0.23 %ID/g
same,"In vivo biodistribution, Lg. Int",[3]; 4 h,22.09 ± 4.99 %ID/g
same,"In vivo biodistribution, Liver",[3]; 4 h,1.58 ± 0.06 %ID/g
same,"In vivo biodistribution, Muscle",[3]; 4 h,0.25 ± 0.06 %ID/g
same,"In vivo biodistribution, Pancreas",[3]; 4 h,0.55 ± 0.04 %ID/g
same,"In vivo biodistribution, Sm. lnt",[3]; 4 h,2.02 ± 0.67 %ID/g
same,"In vivo biodistribution, Spleen",[3]; 4 h,0.55 ± 0.13 %ID/g
same,"In vivo biodistribution, Stomach",[3]; 4 h,7.54 ± 4.16 %ID/g
same,"In vivo biodistribution, Adrenals",[3]; 24 h,0.12 ± 0.03 %ID/g
same,"In vivo biodistribution, Blood",[3]; 24 h,0.15 ± 0.02 %ID/g
same,"In vivo biodistribution, Kidney",[3]; 24 h,2.04 ± 0.37 %ID/g
same,"In vivo biodistribution, Lg. Int",[3]; 24 h,3.08 ± 1.60 %ID/g
same,"In vivo biodistribution, Liver",[3]; 24 h,0.39 ± 0.03 %ID/g
same,"In vivo biodistribution, Muscle",[3]; 24 h,0.05 ± 0.02 %ID/g
same,"In vivo biodistribution, Pancreas",[3]; 24 h,0.07 ± 0.01 %ID/g
same,"In vivo biodistribution, Sm. lnt",[3]; 24 h,0.68 ± 0.20 %ID/g
same,"In vivo biodistribution, Spleen",[3]; 24 h,0.08 ± 0.01 %ID/g
same,"In vivo biodistribution, Stomach",[3]; 24 h,1.26 ± 0.49 %ID/g
same,uptake in the various tissues and organs relative to TATE and 99mTc-2,[3]; in vivo,two to four times higher
same,percent intact 99mTc-analogue post purification,"[4]; 1 mM Cys, 1 h",97.1 ± 3.3%
same,percent intact 99mTc-analogue post purification,"[4]; 1 mM Cys, 2 h",95.1 ± 2.7%
same,percent intact 99mTc-analogue post purification,"[4]; 1 mM Cys, 4 h",87.2 ± 1.0%
same,percent intact 99mTc-analogue post purification,"[4]; 1 mM Cys, 24 h",81.7 ± 1.8%
same,percent intact 99mTc-analogue post purification,"[4]; 10 mM Cys, 1 h",60.1 ± 5.1%
same,percent intact 99mTc-analogue post purification,"[4]; 10 mM Cys, 2 h",55.8 ± 6.9%
same,percent intact 99mTc-analogue post purification,"[4]; 10 mM Cys, 4 h",38.9 ± 3.7%
same,percent intact 99mTc-analogue post purification,"[4]; 10 mM Cys, 24 h",22.9 ± 4.5%
^99mTc-Tyr^3-octreotate [99mTc-TATE],"In vivo biodistribution, Adrenals",[5]; 4 h,0.14 ± 0.06 %ID/g
same,"In vivo biodistribution, Blood",[5]; 4 h,0.44 ± 0.05 %ID/g
same,"In vivo biodistribution, Kidney",[5]; 4 h,1.37 ± 0.29 %ID/g
same,"In vivo biodistribution, Lg. Int",[5]; 4 h,60.20 ± 6.39 %ID/g
same,"In vivo biodistribution, Liver",[5]; 4 h,0.66 ± 0.03 %ID/g
same,"In vivo biodistribution, Muscle",[5]; 4 h,0.05 ± 0.01 %ID/g
same,"In vivo biodistribution, Pancreas",[5]; 4 h,0.19 ± 0.06 %ID/g
same,"In vivo biodistribution, Sm. lnt",[5]; 4 h,2.08 ± 1.08 %ID/g
same,"In vivo biodistribution, Spleen",[5]; 4 h,0.20 ± 0.02 %ID/g
same,"In vivo biodistribution, Stomach",[5]; 4 h,4.82 ± 0.95 %ID/g
same,"In vivo biodistribution, Adrenals",[5]; 24 h,0.01 ± 0.01 %ID/g
same,"In vivo biodistribution, Blood",[5]; 24 h,0.05 ± 0.01 %ID/g
same,"In vivo biodistribution, Kidney",[5]; 24 h,0.60 ± 0.05 %ID/g
same,"In vivo biodistribution, Lg. Int",[5]; 24 h,0.59 ± 0.24 %ID/g
same,"In vivo biodistribution, Liver",[5]; 24 h,0.22 ± 0.03 %ID/g
same,"In vivo biodistribution, Muscle",[5]; 24 h,0.01 ± 0.01 %ID/g
same,"In vivo biodistribution, Pancreas",[5]; 24 h,0.03 ± 0.01 %ID/g
same,"In vivo biodistribution, Sm. lnt",[5]; 24 h,0.19 ± 0.01 %ID/g
same,"In vivo biodistribution, Spleen",[5]; 24 h,0.05 ± 0.01 %ID/g
same,"In vivo biodistribution, Stomach",[5]; 24 h,0.69 ± 0.23 %ID/g
same,percent intact 99mTc-analogue post purification,[1]; 1 h,97.4 ± 1.9%
same,percent intact 99mTc-analogue post purification,[1]; 2 h,97.1 ± 1.5%
same,percent intact 99mTc-analogue post purification,[1]; 4 h,95.2 ± 1.7%
same,percent intact 99mTc-analogue post purification,[1]; 24 h,57.6 ± 7.5%
same,percent intact 99mTc-analogue post purification,[2]; 1 h,86.2 ± 5.4%
same,percent intact 99mTc-analogue post purification,[2]; 2 h,73.7 ± 4.3%
same,percent intact 99mTc-analogue post purification,[2]; 4 h,60.4 ± 1.8%
same,percent intact 99mTc-analogue post purification,[2]; 24 h,37.9 ± 7.7%
same,percent intact 99mTc-analogue post purification,"[4]; 1 mM Cys, 1 h",95.8 ± 2.4%
same,percent intact 99mTc-analogue post purification,"[4]; 1 mM Cys, 2 h",85.3 ± 4.0%
same,percent intact 99mTc-analogue post purification,"[4]; 1 mM Cys, 4 h",77.8 ± 3.3%
same,percent intact 99mTc-analogue post purification,"[4]; 1 mM Cys, 24 h",45.0 ± 5.8%
same,percent intact 99mTc-analogue post purification,"[4]; 10 mM Cys, 1 h",63.9 ± 4.1%
same,percent intact 99mTc-analogue post purification,"[4]; 10 mM Cys, 2 h",53.3 ± 3.5%
same,percent intact 99mTc-analogue post purification,"[4]; 10 mM Cys, 4 h",42.5 ± 5.6%
same,percent intact 99mTc-analogue post purification,"[4]; 10 mM Cys, 24 h",15.0 ± 8.3%

# — PMC3086726 (Nuclear medicine and biology, 2010)
